Experiments:
Assay type in all cases: functional
HOP-92 = assay: Growth inhibition of human HOP-92 cells assessed as cell growth at 100 uM incubated for 48 hrs by sulforhodamine B assay relative to control; conditions: read-out: Activity
KM12 [1] = assay: Growth inhibition of human KM12 cells assessed as cell growth at 100 uM incubated for 48 hrs by sulforhodamine B assay relative to control; conditions: read-out: Activity
OVCAR-3 = assay: Growth inhibition of human OVCAR-3 cells assessed as cell growth at 100 uM incubated for 48 hrs by sulforhodamine B assay relative to control; conditions: read-out: Activity
MOLT-4 = assay: Growth inhibition of human MOLT-4 cells assessed as cell growth at 1 uM incubated for 48 hrs by sulforhodamine B assay relative to control; conditions: read-out: Activity
ACHN = assay: Growth inhibition of human ACHN cells assessed as cell growth at 100 uM incubated for 48 hrs by sulforhodamine B assay relative to control; conditions: read-out: Activity
Malme-3M = assay: Growth inhibition of human Malme-3M cells incubated for 48 hrs by sulforhodamine B assay
Summary of the method: (§1)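 NCI60 panel at the NCI Developmental Therapeutics Program. Only compounds active in the 10 µM screen went to dose-response testing. GI50, the concentration giving 50% of maximal inhibition of proliferation, and TGI, the concentration giving total growth inhibition, were derived from the dose-response curves.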

MCF7 = assay: Growth inhibition of human MCF7 cells assessed as cell growth at 100 uM incubated for 48 hrs by sulforhodamine B assay relative to control; conditions: read-out: Activity
NCI-H522 [2] = assay: Growth inhibition of human NCI-H522 cells assessed as cell growth at 100 uM incubated for 48 hrs by sulforhodamine B assay relative to control; conditions: read-out: Activity
M14 = assay: Growth inhibition of human M14 cells incubated for 48 hrs by sulforhodamine B assay; summary of the method: as §1
MDA-MB-231 = assay: Growth inhibition of human MDA-MB-231 cells assessed as cell growth at 0.01 uM incubated for 48 hrs by sulforhodamine B assay relative to control; conditions: read-out: Activity
HCT-15 = assay: Growth inhibition of human HCT-15 cells assessed as cell growth at 100 uM incubated for 48 hrs by sulforhodamine B assay relative to control; conditions: read-out: Activity
HCT-116 [3] = assay: Growth inhibition of human HCT-116 cells assessed as cell growth at 0.01 uM incubated for 48 hrs by sulforhodamine B assay relative to control; conditions: read-out: Activity
KM12 [4] = assay: Growth inhibition of human KM12 cells assessed as cell growth at 1 uM incubated for 48 hrs by sulforhodamine B assay relative to control; conditions: read-out: Activity
NCI-H522 [5] = assay: Growth inhibition of human NCI-H522 cells incubated for 48 hrs by sulforhodamine B assay; summary of the method: as §1
T47D = assay: Growth inhibition of human T47D cells incubated for 48 hrs by sulforhodamine B assay
Summary of the method: (§2)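 NCI DTP 60-line human tumour panel. Dose-response curves were run only for ligands active in the initial 10 µM screen. GI50 (concentration giving 50% of maximal inhibition of proliferation) and TGI (concentration giving total growth inhibition) were derived from these curves.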

DU-145 [6] = assay: Growth inhibition of human DU-145 cells assessed as cell growth at 0.01 uM incubated for 48 hrs by sulforhodamine B assay relative to control; conditions: read-out: Activity
Summary of the method: (§3)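 NCI Developmental Therapeutics Program NCI60 panel. Compounds that were active in the 10 µM one-dose screen went on to dose–response testing. Growth at each concentration is expressed relative to untreated control (100%). GI50 (concentration giving 50% of maximal inhibition of proliferation) and TGI (concentration giving total growth inhibition) were derived from the curves.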

CCRF-CEM = assay: Growth inhibition of human CCRF-CEM cells assessed as cell growth at 0.1 uM incubated for 48 hrs by sulforhodamine B assay relative to control; conditions: read-out: Activity; summary of the method: as §3
PC-3 [7] = assay: Growth inhibition of human PC-3 cells incubated for 48 hrs by sulforhodamine B assay; summary of the method: as §2
SN12C = assay: Growth inhibition of human SN12C cells assessed as cell growth at 1 uM incubated for 48 hrs by sulforhodamine B assay relative to control; conditions: read-out: Activity
SF-268 = assay: Growth inhibition of human SF-268 cells assessed as cell growth at 0.01 uM incubated for 48 hrs by sulforhodamine B assay relative to control; conditions: read-out: Activity
OVCAR-5 = assay: Growth inhibition of human OVCAR-5 cells assessed as cell growth at 0.01 uM incubated for 48 hrs by sulforhodamine B assay relative to control; conditions: read-out: Activity
K562 = assay: Growth inhibition of human K562 cells incubated for 48 hrs by sulforhodamine B assay; summary of the method: as §1
Hs-578T [8] = assay: Growth inhibition of human Hs-578T cells assessed as cell growth at 0.1 uM incubated for 48 hrs by sulforhodamine B assay relative to control; conditions: read-out: Activity
Hs-578T [9] = assay: Growth inhibition of human Hs-578T cells assessed as cell growth at 0.01 uM incubated for 48 hrs by sulforhodamine B assay relative to control; conditions: read-out: Activity
PC-3 [10] = assay: Growth inhibition of human PC-3 cells assessed as cell growth at 0.1 uM incubated for 48 hrs by sulforhodamine B assay relative to control; conditions: read-out: Activity
HT-29 = assay: Growth inhibition of human HT-29 cells assessed as cell growth at 100 uM incubated for 48 hrs by sulforhodamine B assay relative to control; conditions: read-out: Activity
NCI/ADR-RES = assay: Growth inhibition of human NCI/ADR-RES cells incubated for 48 hrs by sulforhodamine B assay; summary of the method: as §1
HOP-62 = assay: Growth inhibition of human HOP-62 cells assessed as cell growth at 100 uM incubated for 48 hrs by sulforhodamine B assay relative to control; conditions: read-out: Activity
DU-145 [11] = assay: Growth inhibition of human DU-145 cells assessed as cell growth at 100 uM incubated for 48 hrs by sulforhodamine B assay relative to control; conditions: read-out: Activity; summary of the method: as §3
UACC-257 = assay: Growth inhibition of human UACC-257 cells assessed as cell growth at 1 uM incubated for 48 hrs by sulforhodamine B assay relative to control; conditions: read-out: Activity
MDA-MB-435 = assay: Growth inhibition of human MDA-MB-435 cells assessed as cell growth at 1 uM incubated for 48 hrs by sulforhodamine B assay relative to control; conditions: read-out: Activity
SF-295 = assay: Growth inhibition of human SF-295 cells assessed as cell growth at 0.1 uM incubated for 48 hrs by sulforhodamine B assay relative to control; conditions: read-out: Activity
NCI-H460 = assay: Growth inhibition of human NCI-H460 cells assessed as cell growth at 100 uM incubated for 48 hrs by sulforhodamine B assay relative to control; conditions: read-out: Activity
HCT-116 [12] = assay: Growth inhibition of human HCT-116 cells assessed as cell growth at 0.1 uM incubated for 48 hrs by sulforhodamine B assay relative to control; conditions: read-out: Activity
786-0 = assay: Growth inhibition of human 786-0 cells assessed as cell growth at 100 uM incubated for 48 hrs by sulforhodamine B assay relative to control; conditions: read-out: Activity
[13] = read-out: LC50 (the source's name)

**Q.** Which results are given for `Cc1cccc(NC(=O)c2sc3nc4c(cc3c2N)C(=O)CCC4)c1`?
**A.** growth at 100 µM (HOP-92): -40%; growth at 100 µM (KM12 [1]): -58%; growth at 100 µM (OVCAR-3): -23%; growth at 1 µM (MOLT-4): 54%; growth at 100 µM (ACHN): -21%; LC50 (Malme-3M): > 100 µM; TGI (Malme-3M): ≥ 100 µM; growth at 100 µM (MCF7): -56%; growth at 100 µM (NCI-H522 [2]): -27%; GI50 (M14): 0.165 µM; LC50 (concentration killing 50% of cells) (M14): > 100 µM; TGI (M14): ≥ 100 µM; growth at 0.01 µM (MDA-MB-231): 99%; growth at 100 µM (HCT-15): 5%; growth at 0.01 µM (HCT-116 [3]): 93%; growth at 1 µM (KM12 [4]): 19%; GI50 (NCI-H522 [5]): 0.107 µM; LC50 (NCI-H522 [5]): > 100 µM; TGI (NCI-H522 [5]): 621 µM; TGI (T47D): > 100 µM; CC50 (T47D; [13]): > 100 µM; growth at 0.01 µM (DU-145 [6]): 102%; growth at 0.1 µM (CCRF-CEM): 90%; GI50 (PC-3 [7]): 0.393 µM; TGI (PC-3 [7]): ≥ 100 µM; CC50 (PC-3 [7]; [13]): > 100 µM; growth at 1 µM (SN12C): 42%; growth at 0.01 µM (SF-268): 99%; growth at 0.01 µM (OVCAR-5): 96%; GI50 (K562): 0.144 µM; LC50 (concentration killing 50% of cells) (K562): > 100 µM; TGI (K562): > 100 µM; growth at 0.1 µM (Hs-578T [8]): 76%; growth at 0.01 µM (Hs-578T [9]): 88%; growth at 0.1 µM (PC-3 [10]): 80%; growth at 100 µM (HT-29): 3%; GI50 (NCI/ADR-RES): 0.23 µM; TGI (NCI/ADR-RES): ≥ 100 µM; CC50 (NCI/ADR-RES; [13]): > 100 µM; growth at 100 µM (HOP-62): 1%; growth at 100 µM (DU-145 [11]): -34%; growth at 1 µM (UACC-257): 53%; growth at 1 µM (MDA-MB-435): -61%; growth at 0.1 µM (SF-295): 60%; growth at 100 µM (NCI-H460): 7%; growth at 0.1 µM (HCT-116 [12]): 68%; growth at 100 µM (786-0): 2%

Source: ChEMBL document CHEMBL4715736, “Identification of anticancer agents based on the thieno[2,3-b]pyridine and 1H-pyrazole molecular scaffolds” (2016)
